Measured values: article PMC4109288 (Lancet, 2012)
Marks after values point to notes of the source that are not given here.

Experiments:
[1] = Phase I trial: safety and tolerability, adverse events; settings: in vivo
tumour FDG uptake = experiment: FDG-PET imaging at baseline and Week 2; assay type: in vivo, human; settings: 35 mg QD–300 mg BID, Week 2
Procedure, shortened: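 Pharmacodynamic FDG-PET imaging at baseline and on Day 15 of daily dabrafenib-class dosing. Patients were in the accelerated dose-titration cohorts, which started at 12 mg daily on 21-day cycles.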

[2] = tested on: V600 BRAF-mutant melanoma with untreated brain metastases; experiment: RP2D expansion, brain lesion assessment by MRI and PFS; assay type: in vivo, human
Procedure, shortened: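 Expansion cohort of patients with asymptomatic, untreated brain metastases ≥3 mm and no prior resection, stereotactic radiosurgery or whole-brain radiotherapy, given 150 mg BID. BRAF was centrally genotyped. Lesions were imaged by gadolinium-enhanced T1-weighted MRI, first at 6 weeks and then every 9 weeks. Sum of diameters of lesions ≥3 mm at baseline was expressed as % change from baseline. RECIST 1.0 applied. PFS by Kaplan–Meier.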

[3] = tested on: non-V600E BRAF-mutant melanoma; experiment: Tumour response and PFS in melanoma with non-V600E BRAF mutations; assay type: in vivo, human
Procedure, shortened: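 Melanoma patients with V600K or non-V600 or complex BRAF mutations, treated at all dose levels (titration from 12 mg daily, 21-day cycles). Response was assessed by RECIST 1.0 with restaging at 9 or 6 weeks, then every 9 weeks, and 95% exact CIs were given. PFS was estimated by Kaplan–Meier from first dose. Treatment duration ran from first dose to last dose or the 25 March 2011 data cut.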

BRAF wild-type melanoma = experiment: Tumour response in BRAF wild-type melanoma; assay type: in vivo, human; settings: three patients with BRAF wild-type melanoma
Procedure, shortened: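 Patients had histologically confirmed incurable solid tumours, ECOG ≤1, and received accelerated dose titration from 12 mg daily on 21-day cycles until progression or intolerable toxicity. Response was assessed by RECIST 1.0. Baseline imaging was within 35 days. Restaging was at 9 weeks (escalation) or 6 weeks (expansion), then every 9 weeks.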

[4] = cited from earlier work; for Penetration of the blood-brain barrier: in vivo
[5] = tested on: BRAF-mutant metastatic melanoma; settings: cited from earlier work
[6] = tested on: K601E BRAF-mutant cell line; settings: cited from earlier work
[7] = among the eight patients who progressed

With CC(C)(C)c1nc(-c2cccc(NS(=O)(=O)c3c(F)cccc3F)c2F)c(-c2ccnc(N)n2)s1 [dabrafenib, Dabrafenib] the “Patients experiencing AEs higher than grade 2” value ([1]; human) was 24%, the “Patients requiring dose reductions” value ([1]; human) was 7% and the “Patients requiring dose reductions for fatigue” value ([1]; human) was 2%. The “Patients requiring dose reductions for neutropenia” value ([1]; human) was 1%, the “Patients requiring dose reductions for pyrexia” value ([1]; human) was 3% and the “Patients with arthralgia of grade 2 or higher” value ([1]; human) was “less than 5%”. For the same compound, the “Patients with dose-limiting toxicities (DLTs)” value ([1]; human) was “three of 20”, the “Patients with pyrexia as a serious AE” value ([1]; human) was 4% and the “Patients with treatment-related actinic keratosis” value ([1]; human) was 10%. The “Patients with treatment-related fatigue grade 2 or higher” value ([1]; human) was 8%, the “Patients with treatment-related hyperkeratosis” value ([1]; human) was 26% and the “Patients with treatment-related hyperkeratotic lesions of grade 2 or above” value ([1]; human) was 3%. For the same compound, the “Patients with treatment-related pyrexia” value ([1]; human) was 20%, the “Patients with treatment-related pyrexia grade 2 or higher” value ([1]; human) was 6% and the “Range of onset of cutaneous SCC” value ([1]; human) was 9 to 217 days. For the same compound, the “Range of time to first pyrexia” value ([1]; human) was 1 to 532 days, the “Treatment-related cutaneous squamous cell carcinoma, grade 2 or higher, Total” value ([1]; human) was 20 (11) ^* n (%) and the “Treatment-related cutaneous squamous cell carcinoma, toxicity grade 2” value ([1]; human) was 0 n (%). For the same compound, the “Treatment-related cutaneous squamous cell carcinoma, toxicity grade 3” value ([1]; human) was 20 (11) n (%), the “Treatment-related fatigue, grade 2 or higher, Total” value ([1]; human) was 14 (8) n (%) and the “Treatment-related fatigue, toxicity grade 2” value ([1]; human) was 12 (7) n (%). For the same compound, the “Treatment-related fatigue, toxicity grade 3” value ([1]; human) was 2 (1) n (%), the “Treatment-related pyrexia, grade 2 or higher, Total” value ([1]; human) was “(6) n (%)” and the “Treatment-related pyrexia, toxicity grade 2” value ([1]; human) was 10 (5) n (%). For the same compound, the “Treatment-related pyrexia, toxicity grade 3” value ([1]; human) was 1 (<1) n (%), the “Non-cutaneous SCC” value [1] was “not observed” and the Patients with keratoacanthoma [1] was “three”. The Photosensitivity [1] was “not observed”, the “Recurrence or metastasis of cutaneous SCC after local excision” value [1] was “no recurrence or metastasis was observed” and the “Patients with decrease in mean SUVmax of tumour FDG uptake vs baseline” value (tumour FDG uptake; 53 of 56 patients) was 95%. For the same compound, the “Median decrease in mean SUVmax of tumour FDG uptake” value (tumour FDG uptake; 56 patients) was 60%, the “Range of percentage change from baseline in mean SUVmax” value (tumour FDG uptake; 56 patients) was −100% to 19 and the “Patients achieving complete resolution of all brain lesions” value ([2]; RP2D) was “four of ten”. The “Patients with decreasing size of extracranial metastases” value ([2]; among patients with responding brain lesions) was “all nine”, the “Patients with site of progression in extracranial sites alone” value [2, 7] was “three” and the “Patients with site of progression in the brain alone” value [2, 7] was “three”. The “Survival at 5 months” value ([2]; n=10) was “All patients were alive at 5 months”, the “Time at which the most durable responder met criteria for progressive disease” value ([2]; remains on study at 19 months) was 15 months and the “Patients who received treatment for at least 6 months” value ([3]; V600K, all dose levels, nine patients) was 50%. The Responses ([3]; three patients with non-V600 or complex BRAF mutations) was “no responses were observed”, the Responses (BRAF wild-type melanoma) was “no responses were observed” and the “Penetration of the blood-brain barrier” value [4] was “neither vemurafenib nor dabrafenib demonstrate penetration”. The “Penetration of the intact blood–brain barrier by the parent drug” value ([4]; preclinical, after single-dose administration, ref unpublished data) was “minimal penetration”.
For CCCS(=O)(=O)Nc1ccc(F)c(C(=O)c2c[nH]c3ncc(-c4ccc(Cl)cc4)cc23)c1F [vemurafenib], the “Reduction in risk of death” value ([5]; Phase III, first-line vs dacarbazine, V600E mutant metastatic melanoma) is listed as 63%, the Unconfirmed responses ([5]; V600E BRAF-mutant metastatic melanoma, Phase I) is listed as 81% and the Confirmed response rate ([5]; V600E-mutant BRAF metastatic melanoma, Phase III vs dacarbazine) is listed as 48%. The Photosensitivity [5] was “commonly reported”, the Response rate ([5]; ten of 336 patients carrying the V600K mutation, Phase III) was 40% and the “Penetration of the blood-brain barrier” value [4] was “neither vemurafenib nor dabrafenib demonstrate penetration”. The “Inhibition in cell line with K601E mutation” value [6] was “less inhibition”.
